Data on 18 compounds can be found in ChEMBL document CHEMBL1926556, “Synthesis and biological activities of 2-[(heteroaryl)methyl]imidazolines” (Bioorg Med Chem, 2012).

Active and inactive are the calls of the source. No cut-off for these calls is given here.

Assay [1] concerns the target T1, Adrenergic receptor alpha-2 (Rattus norvegicus, UniProt P22086+P19328+P22909).
T1 sequence (P22086 whole entry): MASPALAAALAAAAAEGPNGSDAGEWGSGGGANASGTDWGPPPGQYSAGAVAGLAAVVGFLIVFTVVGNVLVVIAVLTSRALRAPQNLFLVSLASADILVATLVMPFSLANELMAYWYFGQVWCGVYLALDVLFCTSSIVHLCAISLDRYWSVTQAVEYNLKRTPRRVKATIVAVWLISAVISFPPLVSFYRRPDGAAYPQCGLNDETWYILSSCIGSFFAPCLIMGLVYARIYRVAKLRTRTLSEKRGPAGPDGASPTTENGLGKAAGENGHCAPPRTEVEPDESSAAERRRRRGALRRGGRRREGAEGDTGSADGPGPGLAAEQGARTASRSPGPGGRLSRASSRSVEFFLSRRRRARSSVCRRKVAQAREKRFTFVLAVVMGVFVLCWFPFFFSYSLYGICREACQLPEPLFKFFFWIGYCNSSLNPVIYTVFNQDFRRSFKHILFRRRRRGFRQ
T1 sequence (P19328 whole entry): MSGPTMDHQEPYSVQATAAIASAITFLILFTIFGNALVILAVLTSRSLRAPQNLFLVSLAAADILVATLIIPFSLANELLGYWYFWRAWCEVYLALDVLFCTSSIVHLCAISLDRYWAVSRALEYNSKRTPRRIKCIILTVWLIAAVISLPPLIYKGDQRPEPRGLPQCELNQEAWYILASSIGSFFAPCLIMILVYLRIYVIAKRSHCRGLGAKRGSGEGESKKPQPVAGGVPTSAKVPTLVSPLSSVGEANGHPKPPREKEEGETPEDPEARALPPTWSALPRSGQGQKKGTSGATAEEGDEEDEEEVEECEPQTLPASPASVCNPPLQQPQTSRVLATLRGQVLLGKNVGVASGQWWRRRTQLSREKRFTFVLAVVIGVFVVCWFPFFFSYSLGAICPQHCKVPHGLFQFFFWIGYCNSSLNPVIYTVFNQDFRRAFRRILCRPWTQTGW
T1 sequence (P22909 whole entry): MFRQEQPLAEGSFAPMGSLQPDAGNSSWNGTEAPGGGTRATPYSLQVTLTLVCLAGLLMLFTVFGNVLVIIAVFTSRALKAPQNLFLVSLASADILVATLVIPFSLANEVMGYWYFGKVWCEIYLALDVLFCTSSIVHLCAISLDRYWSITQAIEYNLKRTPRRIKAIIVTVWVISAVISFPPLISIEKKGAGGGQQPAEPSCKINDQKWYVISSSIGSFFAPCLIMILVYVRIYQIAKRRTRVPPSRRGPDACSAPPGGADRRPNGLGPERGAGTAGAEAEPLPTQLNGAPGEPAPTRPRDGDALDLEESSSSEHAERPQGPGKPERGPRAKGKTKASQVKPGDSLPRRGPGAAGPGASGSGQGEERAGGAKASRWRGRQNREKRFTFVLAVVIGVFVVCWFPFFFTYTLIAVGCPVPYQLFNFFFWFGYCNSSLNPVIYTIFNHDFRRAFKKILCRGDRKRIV
The assay can be described thus: Displacement of […] from adrenoceptor alpha2 in Sprague-Dawley rat brain membranes after 45 mins by scintillation counting. Format: cell membranes, Membrane. The gist of the method: (§1)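 Crude P2 membranes from male Sprague–Dawley rat brain (250–280 g), 0.2–0.3 mg protein. Radioligand 1 nM: [3H]2BFI for I2, [3H]prazosin for α1, [3H]RX821002 for α2. Non-specific binding defined by 10 µM BU224 (I2), 10 µM phenylephrine (α1) or 10 µM rauwolscine (α2). 11 concentrations from 0.01 nM to 100 µM, triplicate, 45 min at RT. Filtration and scintillation counting; Ki by Cheng–Prusoff.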
(In general: Displacement assays read how much labelled ligand stays bound in the presence of the test substance.)

A short description of assay [2]: Displacement of [3H]BFI from imidazoline I2 receptor in Sprague-Dawley rat brain membranes after 45 mins by scintillation counting. Format: cell membranes, Membrane. The gist of the method:
as §1

The target in assay [3] is Nischarin (Rattus norvegicus, UniProt Q4G017). As to the kind of experiment: Displacement of [3H]clonidine from imidazoline I1 receptor in Sprague-Dawley rat kidney membranes after 45 mins by scintillation counting. The assay is classed as cell membranes, Membrane. The gist of the method: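 Crude P2 membranes from male Sprague–Dawley rat kidney, 0.2–0.5 mg protein. […] Specific binding defined by 10 µM rilmenidine. 11 concentrations from 0.01 to 100 µM, 50 mM Tris-HCl pH 7.4, 45 min at RT. Filtration and scintillation counting; IC50.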

Assay [4] addresses T2, Adrenergic receptor alpha-1 (Rattus norvegicus, UniProt P15823+P23944+P43140).
T2 sequence (P15823 whole entry): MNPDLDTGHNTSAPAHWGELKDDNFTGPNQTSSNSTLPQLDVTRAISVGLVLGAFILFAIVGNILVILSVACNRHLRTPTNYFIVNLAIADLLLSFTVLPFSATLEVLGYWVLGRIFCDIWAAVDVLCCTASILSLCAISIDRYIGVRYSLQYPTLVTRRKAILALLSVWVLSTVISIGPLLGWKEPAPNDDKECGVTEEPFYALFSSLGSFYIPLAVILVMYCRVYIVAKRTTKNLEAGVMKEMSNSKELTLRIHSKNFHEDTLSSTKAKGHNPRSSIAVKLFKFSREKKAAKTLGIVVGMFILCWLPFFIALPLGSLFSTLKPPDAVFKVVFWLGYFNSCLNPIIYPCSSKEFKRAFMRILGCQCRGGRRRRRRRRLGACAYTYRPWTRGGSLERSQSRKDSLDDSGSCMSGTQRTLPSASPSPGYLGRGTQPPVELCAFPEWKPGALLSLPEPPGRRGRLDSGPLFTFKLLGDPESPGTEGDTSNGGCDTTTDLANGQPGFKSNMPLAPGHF
T2 sequence (P23944 whole entry): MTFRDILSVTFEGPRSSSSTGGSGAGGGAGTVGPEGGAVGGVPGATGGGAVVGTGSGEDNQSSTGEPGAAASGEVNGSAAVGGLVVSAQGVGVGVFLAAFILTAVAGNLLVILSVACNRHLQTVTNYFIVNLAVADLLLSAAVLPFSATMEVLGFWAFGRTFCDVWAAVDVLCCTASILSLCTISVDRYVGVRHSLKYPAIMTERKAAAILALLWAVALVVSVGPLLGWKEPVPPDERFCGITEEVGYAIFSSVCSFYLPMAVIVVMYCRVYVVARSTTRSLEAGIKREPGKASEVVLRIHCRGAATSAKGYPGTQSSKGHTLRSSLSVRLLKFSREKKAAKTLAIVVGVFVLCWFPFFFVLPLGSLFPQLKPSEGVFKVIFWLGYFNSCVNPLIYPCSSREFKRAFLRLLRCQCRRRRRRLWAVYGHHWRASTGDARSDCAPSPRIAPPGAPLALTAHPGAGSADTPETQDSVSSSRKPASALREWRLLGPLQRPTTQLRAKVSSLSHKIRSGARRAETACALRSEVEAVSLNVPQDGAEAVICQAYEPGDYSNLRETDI
T2 sequence (P43140 whole entry): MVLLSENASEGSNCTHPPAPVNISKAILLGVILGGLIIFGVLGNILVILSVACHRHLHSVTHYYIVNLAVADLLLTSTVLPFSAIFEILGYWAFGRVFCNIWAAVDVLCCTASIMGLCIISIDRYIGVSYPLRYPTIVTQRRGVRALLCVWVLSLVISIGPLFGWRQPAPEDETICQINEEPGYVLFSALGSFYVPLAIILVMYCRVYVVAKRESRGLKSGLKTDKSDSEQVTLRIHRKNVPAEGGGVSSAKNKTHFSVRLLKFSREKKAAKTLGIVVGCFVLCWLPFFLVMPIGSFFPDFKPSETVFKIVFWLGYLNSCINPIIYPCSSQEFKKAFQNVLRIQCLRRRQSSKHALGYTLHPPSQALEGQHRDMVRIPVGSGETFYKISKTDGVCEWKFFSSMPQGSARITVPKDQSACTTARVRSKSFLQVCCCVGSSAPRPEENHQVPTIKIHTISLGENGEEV
The assay can be described thus: Displacement of [3H]prazosin from adrenoceptor alpha1 in Sprague-Dawley rat brain after 45 mins by scintillation counting. In short, it runs like this: as §1

Assay [5] addresses T3, Alpha-2A adrenergic receptor (Homo sapiens) (UniProt P08913).
T3 sequence (whole entry): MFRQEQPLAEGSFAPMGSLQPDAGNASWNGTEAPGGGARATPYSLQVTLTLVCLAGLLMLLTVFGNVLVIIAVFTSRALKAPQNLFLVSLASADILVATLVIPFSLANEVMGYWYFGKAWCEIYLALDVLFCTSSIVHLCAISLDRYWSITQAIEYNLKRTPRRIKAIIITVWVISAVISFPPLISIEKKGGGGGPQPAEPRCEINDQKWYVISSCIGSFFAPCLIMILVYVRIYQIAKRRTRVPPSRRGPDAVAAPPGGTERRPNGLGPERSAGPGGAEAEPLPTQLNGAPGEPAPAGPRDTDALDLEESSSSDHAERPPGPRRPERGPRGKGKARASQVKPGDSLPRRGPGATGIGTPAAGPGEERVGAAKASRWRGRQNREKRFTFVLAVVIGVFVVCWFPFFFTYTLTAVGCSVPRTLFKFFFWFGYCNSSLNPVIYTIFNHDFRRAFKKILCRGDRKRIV
The assay can be described thus: Agonist activity at human adrenoceptor alpha2A expressed in CHOK1 cells assessed as stimulation of agonist-induced [35S]GTPgammaS binding by scintillation counting assay relative to noradrenaline. The assay is classed as functional, cell-based. Conditions: CHO-K1. In short, it runs like this:
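Membranes from CHO-K1 cells stably expressing human α2A-adrenoceptor; 5 µg protein incubated with serial dilutions of agonist and 0.1 nM [35S]GTPγS in Tris buffer pH 7.4 with 1 µM GDP, MgCl2, NaCl, 30 min at RT. Filtered and counted by scintillation. EC50 and intrinsic activity relative to noradrenaline; means from 3 independent experiments.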
In general terms: Binding of GTPγS marks nucleotide exchange on a G protein.

For assay [6], the species on record is Rattus norvegicus. The assay can be described thus: Displacement of [3H]BFI from imidazoline I2 in Sprague-Dawley rat brain membranes at 1 X 10^6 after 45 mins by scintillation counting. Format: cell membranes. The settings on record: Membrane.

Chain of Nischarin (Q4G017 whole entry): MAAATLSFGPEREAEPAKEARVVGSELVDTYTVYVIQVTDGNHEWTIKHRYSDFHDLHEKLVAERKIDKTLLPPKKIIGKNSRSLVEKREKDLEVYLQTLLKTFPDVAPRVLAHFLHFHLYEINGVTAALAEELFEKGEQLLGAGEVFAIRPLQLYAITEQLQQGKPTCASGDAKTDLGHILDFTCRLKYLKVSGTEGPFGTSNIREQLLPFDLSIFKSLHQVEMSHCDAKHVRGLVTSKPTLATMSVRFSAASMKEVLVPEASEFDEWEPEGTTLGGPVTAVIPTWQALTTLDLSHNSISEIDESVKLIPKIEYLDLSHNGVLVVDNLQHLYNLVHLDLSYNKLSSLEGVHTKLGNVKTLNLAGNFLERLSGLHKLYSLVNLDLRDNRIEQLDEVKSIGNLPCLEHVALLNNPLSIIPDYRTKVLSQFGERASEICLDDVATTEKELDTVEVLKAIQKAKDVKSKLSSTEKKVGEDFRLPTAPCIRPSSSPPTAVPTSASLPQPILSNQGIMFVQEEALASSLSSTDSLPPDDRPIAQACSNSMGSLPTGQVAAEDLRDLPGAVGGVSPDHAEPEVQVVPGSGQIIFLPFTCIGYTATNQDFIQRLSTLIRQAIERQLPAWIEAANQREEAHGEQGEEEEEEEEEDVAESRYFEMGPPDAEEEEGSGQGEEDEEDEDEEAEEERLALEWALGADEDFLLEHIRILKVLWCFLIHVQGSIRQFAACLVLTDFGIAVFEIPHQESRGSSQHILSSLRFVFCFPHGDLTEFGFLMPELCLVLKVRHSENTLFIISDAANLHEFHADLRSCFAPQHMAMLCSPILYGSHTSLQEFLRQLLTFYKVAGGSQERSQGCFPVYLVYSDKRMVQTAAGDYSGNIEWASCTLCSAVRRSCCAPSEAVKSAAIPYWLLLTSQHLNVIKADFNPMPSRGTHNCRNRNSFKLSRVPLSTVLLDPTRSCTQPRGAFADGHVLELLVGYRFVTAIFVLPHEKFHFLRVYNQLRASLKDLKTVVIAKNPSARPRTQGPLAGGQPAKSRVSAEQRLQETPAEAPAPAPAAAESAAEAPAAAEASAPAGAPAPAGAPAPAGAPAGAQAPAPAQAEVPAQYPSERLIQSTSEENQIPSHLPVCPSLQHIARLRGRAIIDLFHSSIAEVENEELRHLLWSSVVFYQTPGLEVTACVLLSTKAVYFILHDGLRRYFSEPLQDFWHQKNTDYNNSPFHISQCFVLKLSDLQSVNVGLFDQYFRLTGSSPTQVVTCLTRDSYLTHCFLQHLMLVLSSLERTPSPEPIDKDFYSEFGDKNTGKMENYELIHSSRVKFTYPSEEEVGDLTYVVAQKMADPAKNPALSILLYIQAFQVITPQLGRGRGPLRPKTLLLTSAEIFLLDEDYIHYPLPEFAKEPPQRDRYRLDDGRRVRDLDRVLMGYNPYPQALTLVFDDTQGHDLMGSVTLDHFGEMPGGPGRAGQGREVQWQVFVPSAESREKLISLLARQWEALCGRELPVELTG

The term Ki denotes a measure of affinity in units of concentration, obtained from inhibition or displacement. A lower Ki goes with higher affinity. By IC50 is commonly meant the midpoint of a concentration-inhibition curve. A lower IC50 goes with greater potency in that assay. In the case of `Cc1cc2ncn(CC3=NCCN3)c2cc1C.Cl.Cl`, the Ki in assay [1] worked out at 2.26 µM; in assay [2] it was 28 µM; in assay [4], 1.5 µM. Moreover, the IC50 in assay [3] turned out to be 74 µM.
In the case of `Cc1cccc2c1cnn2CC1=NCCN1.Cl`, the Ki in assay [1] was 0.197 µM; in assay [2], 0.116 µM; in assay [4], 0.409 µM. The compound further gave an IC50 in assay [3] of 12.9 µM.
In the same order, the values of `Cc1cccc2c1ncn2CC1=NCCN1.Cl.Cl` are 0.273 µM, 24.4 µM, 1.5 µM and 77.7 µM.
Take `Cl.c1ccc2c(c1)nnn2CC1=NCCN1`: the Ki in assay [1] is 5.11 µM; in assay [2] it was 0.81 µM; in assay [4], 1.34 µM. The concentration for half-maximal inhibition (IC50) in assay [3] amounted to 56.8 µM.
The like results for `CCc1nc2ccccc2n1CC1=NCCN1.Cl.Cl` were, in that order, 5 µM, 34.1 µM, 5.5 µM and 44.2 µM.
The like results for `Cc1cccc2nn(CC3=NCCN3)nc12.Cl.Cl` were, in that order, 0.499 µM, 0.078 µM, 1.54 µM and 48.8 µM.
What is called Emax is the greatest response seen or fitted, relative to the assay's reference. Turning to `NC[C@H](O)c1ccc(O)c(O)c1`, the Emax in assay [5] came to 100%.
Consider `Cc1ccc2c(cnn2CC2=NCCN2)c1.Cl.Cl`, for which the Ki amounted to 0.268 µM in assay [1], 0.022 µM in assay [2] and 0.363 µM in assay [4]. Moreover, the IC50 in assay [3] stood at 45.4 µM.
Turning to `Cl.Cl.c1ccc(-c2nc3ccccc3n2CC2=NCCN2)cc1`, the result in assay [6] was inactive. Further, the Ki in assay [1] is 7.44 µM; in assay [4], 1.11 µM. The IC50 in assay [3] is 28.1 µM.
In the same order, the values of `Cl.Cl.c1ccc(Cc2nc3ccccc3n2CC2=NCCN2)cc1` are “inactive”, 11.2 µM, 30.9 µM and 21 µM.
As for `Cc1nn(CC2=NCCN2)c2ccccc12.Cl.Cl`, the inhibition constant Ki in assay [1] was 0.435 µM; in assay [2] it was 0.359 µM; in assay [4], 0.095 µM. In assay [3], this compound came in with an IC50 of 21.3 µM.
For `COc1cccc2c1cnn2CC1=NCCN1.Cl.Cl`, the Ki in assay [1] was 0.305 µM; in assay [2], 0.382 µM; in assay [4] it was 1.67 µM. The compound also gave an IC50 in assay [3] of 32.9 µM.
Regarding `Cc1cc2nnn(CC3=NCCN3)c2cc1C.Cl.Cl`, the Ki in assay [1] stood at 1.56 µM; in assay [2], 26.3 µM; in assay [4] it was 8.04 µM. Also, the IC50 in assay [3] came to 16.8 µM.
As to `Cl.Clc1cccc2c1cnn2CC1=NCCN1`, the Ki in assay [1] amounted to 0.13 µM; in assay [2], 2.85 µM; in assay [4], 0.187 µM. The IC50 in assay [3] worked out at 5.15 µM.
In the same order, the values of `Cc1cc2nn(CC3=NCCN3)nc2cc1C.Cl.Cl` are 1.32 µM, 0.233 µM, 6.07 µM and 0.646 µM.
With `Cl.Fc1cccc2cnn(CC3=NCCN3)c12`, the Ki is 0.0126 µM in assay [1], 0.156 µM in assay [2] and 0.107 µM in assay [4]. Besides, the IC50 in assay [3] was found to be 16.4 µM.
As to `CCc1nc2cc(C)c(C)cc2n1CC1=NCCN1.Cl.Cl`, the Ki turned out to be 7.41 µM in assay [1], 0.081 µM in assay [2] and 12.9 µM in assay [4]. The same compound returned an IC50 in assay [3] of 93.3 µM.
Turning to `Cl.Cl.c1ccc2c(c1)ncn2CC1=NCCN1`, the Ki turned out to be 3.25 µM in assay [1], 6.1 µM in assay [2] and 0.929 µM in assay [4]. In assay [3], this compound gave an IC50 of 43.9 µM.
